# Screening results as filed in PubChem BioAssay.
# HCT116 bCat-KO: beta-catenin-lacking colon tumor cell growth suppression; HCT116 beta-catenin knockout viability, CellTiter-Glo, 60 h; hits give low values; viability, % at 10 µM; 1.5% of 140,000 active; AID 818;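 active means viability at or under a set limit, the compound median less 4 SD, cut at about 6% in these data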;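 further: 0% = Hyamine 1622 control at 20 µM and 100% = untreated cell control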
# Lmaj promast: reduces viability of Leishmania major promastigotes; resazurin fluorescence viability; inhibition, % at 10 µM; 9% of 200,000 active; AID 1063; in the data active means inhibition above about 50%;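 further: promastigotes grown with compound for 44 hours at 28 °C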
# PMI activator: activators of human phosphomannose isomerase | P34949 | purified human PMI, coupled resazurin fluorescence, 20 min; hits give high values; 1 = vehicle control, 0 substrate-free wells | activation factor at 20 µM | 0.005% of 190,000 active | AID 1214;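 active means activation factor of 2 or more at 20 µM, relative to plate controls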
# Target sequence (P34949 whole entry, looked up): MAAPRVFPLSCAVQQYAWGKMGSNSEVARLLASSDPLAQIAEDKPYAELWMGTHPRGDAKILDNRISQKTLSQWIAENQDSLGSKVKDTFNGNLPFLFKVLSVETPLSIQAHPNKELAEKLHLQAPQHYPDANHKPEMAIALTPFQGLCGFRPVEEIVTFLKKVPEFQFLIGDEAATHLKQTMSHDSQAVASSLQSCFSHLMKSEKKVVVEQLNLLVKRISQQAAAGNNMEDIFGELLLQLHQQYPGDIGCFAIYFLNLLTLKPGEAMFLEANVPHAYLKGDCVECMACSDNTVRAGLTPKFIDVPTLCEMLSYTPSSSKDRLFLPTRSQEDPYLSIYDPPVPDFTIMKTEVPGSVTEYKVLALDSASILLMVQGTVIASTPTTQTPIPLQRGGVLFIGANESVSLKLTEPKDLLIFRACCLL
# PMI act satM6P: activators of human phosphomannose isomerase at near-saturating mannose 6-phosphate; P34949; coupled PMI enzyme assay, resazurin fluorescence, 20 min; hits give high values; 1 = untreated enzyme, 0 = substrate-free blank; activation factor at 20 µM; 0.34% of 190,000 active;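 active means activation factor of 2 or more at 20 µM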
#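 Test system: human phosphomannose isomerase with PGI, G6PDH, diaphorase coupling enzymes / Doses: 20 µM compound, 1% DMSO / Times: enzyme reaction with compound 20 min at room temperature / Measured by: Diaphorase-driven resazurin-to-resorufin fluorescence, excitation 544, emission 590 nm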
# HCT116 PTEN-null: suppresses growth of cells with PTEN deletion; HCT116 PTEN-null viability, CellTiter-Glo, 60 h; hits give low values; AID 827; viability, % at 10 µM; 1.2% of 140,000 active;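 active means viability at or below a set limit, 4 SD under the median of all tested compounds, cut at about 3.7% in these data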;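 further: PTEN knockout HCT116 line with beta catenin targeted HCT116 as companion control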
# An asterisk follows results filed as active; · = no result shown. Shown are actives, neighbours in structure and some others; about 9.6% of the full set was active somewhere.
SMILES,HCT116 bCat-KO,Lmaj promast,PMI activator,PMI act satM6P,HCT116 PTEN-null
C[C@H]1O[C@@H](O[C@H]2[C@@H](O)C[C@H](O[C@H]3[C@@H](O)C[C@H](O[C@H]4CC[C@@]5(C)[C@H](CC[C@@H]6[C@@H]5CC[C@]5(C)[C@@H](C7=CC(=O)OC7)CC[C@]65O)C4)O[C@@H]3C)O[C@@H]2C)C[C@H](O)[C@@H]1O,4.9*,-8,1.1,1,6
O=c1[nH]c(=S)n(C2CC2)c(O)c1/C=N/Nc1ccccc1,86,89*,1.6,2*,93
CN1CCN(CCC(C#N)(c2ccccc2)c2ccccc2)CC1,88,79*,1.1,1,91
c1ccc(C2CC3CC4(CCCC4)N2O3)cc1 (stereo unspecified),88,2,0.9,0.8,88
CC(Cc1ccccc1Sc1ccccc1O)N(C)C (stereo unspecified),72,100*,1.1,1.1,76
CCOC(=O)C1CCN(/C=C2\C(=O)NC(=S)N(CC)C2=O)CC1,·,76*,1,1,·
O=C1CN=C(c2ccccc2)c2ccccc2N1Cc1ccc(C(F)(F)F)cc1,66,6,0.9,0.9,59
Cc1ccsc1C(=O)C1CCCN(Cc2cnn(C(C)C)c2)C1 (stereo unspecified),·,-1,·,·,·
CN1CCC(N(C)c2nc(-c3ccc([N+](=O)[O-])cc3)nc3ccccc23)CC1,1.5*,100*,0.9,0.9,1.5*
CCN1CCN(c2cc(N3CCCC3)c(F)cc2[N+](=O)[O-])CC1,54,71*,0.8,0.7,53
CCN(CC)CC(O)c1ccc(C2CCCC2)cc1 (stereo unspecified),71,94*,1.1,1.1,83
CCCCn1c(=O)c(C(=O)Nc2ccsc2C(=O)OC)c(O)c2ccccc21,3.2*,53*,1,1.1,3.1*
CN1c2ccc([N+](=O)[O-])cc2CC2(C(=O)NC(=O)N(c3ccccc3)C2=O)C1c1ccccc1 (stereo unspecified),58,58*,0.9,1,55
CC12CN3CC(C)(CN(C1)C3c1cccnc1)C2=O (stereo unspecified),106,6,1.1,1,102
Cc1cccc(CN2CCN(Cc3ccc(Cl)cc3)CC2)c1,78,89*,1.1,1.2,91
Cc1cc(NC(=O)COC(=O)c2c(C)nn(Cc3ccccc3Cl)c2C)no1,95,6,1,1,95
Oc1ccc(Cl)cc1CN1CCN(Cc2ccccc2)CC1,98,63*,1,1.1,110
CNCCc1c[nH]c2ccccc12,·,-4,1,1,·
Clc1ccc(CNC2CN3CCC2CC3)cc1 (stereo unspecified),84,92*,1.1,1,79
COc1cccc(C(=O)C2CCCN(Cc3cccc4c3OCO4)C2)c1 (stereo unspecified),·,10,1,0.9,·
COc1ccccc1OCC#CCN1CCCC(C)C1 (stereo unspecified),·,-3,1,1,·
Cc1cc(C=C2C(=O)NC(=S)NC2=O)c(C)n1-c1ccc2c(c1)OCO2,18,86*,1.3,1.8,12
CC1CCN(C(=O)c2ccc(N3CC4CC(C3)c3cccc(=O)n3C4)c([N+](=O)[O-])c2)CC1 (stereo unspecified),93,71*,0.9,1,104
COc1cc2c(cc1OC)-c1c(OC)c(OC)cc3c1[C@H](C2)[N+](C)(C)CC3,99,-3,1,0.9,90
O=C(COc1ccccc1)N1CCN(CC(O)COc2ccccc2)CC1 (stereo unspecified),123,18,0.8,0.9,99
SMILES,HCT116 bCat-KO,Lmaj promast,PMI activator,PMI act satM6P,HCT116 PTEN-null
Cc1ccccc1-n1c(O)c(C=Nc2ccc(N(C)C)cc2)c(=O)[nH]c1=O,40,58*,0.9,0.8,66
c1ccc2c(CCNCc3ccc4c(c3)OCO4)c[nH]c2c1,53,77*,1,1,51
CC(=O)c1ccc(OC(C)C)c(Cc2c(O)[nH]c(=S)[nH]c2=O)c1,·,-2,1.5,2.1*,·
O=C(c1cccn2c(=O)c3cc(Cl)ccc3nc12)N1CCC2(CC1)OCCO2,96,-3,0.9,1,101
CCCCn1c(NC(=O)c2ccc(Br)o2)c(C(=O)OCC)c2nc3ccccc3nc21,82,11,0.8,0.4,90
COc1cc(OC)c(OC)cc1CNCCc1ccc(OC)c(OC)c1,84,-9,0.9,1,93
Cc1ccc(NP(=O)(Nc2ccc(C)cc2)Oc2ccccc2)cc1,·,17,0.8,0.8,·
CN(C)c1ccc(-[n+]2c(-c3ccccc3)cc(-c3ccccc3)cc2-c2ccccc2)cc1,·,100*,1,1.1,·
O=C(c1ccc(Cl)cc1)C1CCCN(Cc2ccc3ncccc3c2)C1 (stereo unspecified),·,88*,1,1,·
O/N=C1/C(=C\c2ccccc2)N2CCC1CC2,92,1,0.9,0.9,99
CCOC(=O)C1CCN(/C=C2/C(=O)NC(=S)N(c3cccc(OC)c3)C2=O)CC1,·,44,1,1,·
CCCCCn1c(=O)c(C(=O)Nc2ccncc2)c(O)c2ccccc21,·,·,1,1.1,·
O=c1[nH]c(=S)n(C2CC2)c(O)c1/C=N/Nc1cccc2ccccc12,47,-1,1.3,1.2,53
O=C(N/N=C1/CN2CCC1CC2)c1cc2ccccc2cc1O,76,92*,0.7,0.9,75
c1ccc2c(c1)[nH]c1cnccc12,94,2,1,1,99
C=CCN1C(=O)NC(=O)/C(=C/c2ccoc2)C1=O,100,10,1.6,2.2*,100
Cc1[nH]n(-c2ccccc2)c(=O)c1C(c1ccc([N+](=O)[O-])cc1)c1c(C)[nH]n(-c2ccccc2)c1=O,91,62*,1,1,88
CN1CCc2c(c(N3CCCCC3)nc3n[nH]c(N)c23)C1,90,-2,1,1,107
CCCCCCn1c(=O)c(C(=O)Nc2cnccn2)c(O)c2ccccc21,·,100*,1,1,·
Cc1nn(Cc2ccccc2Cl)c(Cl)c1C(=O)OCC(=O)NC(=O)NC1CCCCC1,100,52*,0.8,0.8,98
CCCCP(=O)(O)CCC(=O)O,92,-5,0.9,0.9,99
CC(C)Oc1ccc(Cc2c(O)[nH]c(=O)[nH]c2=O)cc1,102,-7,1,1,103
C[C@@H]1O[C@@H](O[C@H]2C[C@@H](O)[C@]3(CO)[C@H]4[C@H](O)C[C@]5(C)[C@@H](C6=CC(=O)OC6)CC[C@]5(O)[C@@H]4CC[C@]3(O)C2)[C@H](O)[C@H](O)[C@H]1O,5.7*,-5,1.1,1,4
Cc1ccc(N2C(=O)NC(=O)C3(Cc4ccccc4N4CCN(c5ccccc5)CC43)C2=O)cc1 (stereo unspecified),74,1,1.6,2.2*,66
O=C(Cc1ccccc1)N1CCN(Cc2ccc([N+](=O)[O-])cc2)CC1,91,16,1.1,1.1,95
COc1ccc(-n2c(/C=C3\C(=O)Nc4ccccc43)nc3ccccc3c2=O)cc1,·,23,1,1.1,·
NS(=O)(=O)c1ccc(N2CCNCC2)cc1,·,-3,0.9,0.9,·
CCOC(=O)c1c(/N=C/C2C(=O)NC(=S)NC2=O)sc2c1CCC2,·,-4,1.6,2.1*,·
